Data published in ChEMBL document CHEMBL4732210, “Discovery of new phenyl sulfonyl-pyrimidine carboxylate derivatives as the potential multi-target drugs with effective anti-Alzheimer's action: Design, synthesis, crystal structure and in-vitro biological evaluation” (Eur J Med Chem, 2021).

What was measured:
Type in all cases: cell-based
Conditions in all cases: Erythrocyte
[1] = compound: CCOC(=O)c1c(C)nc(N2CCN(S(=O)(=O)c3ccc(NC(C)=O)c(Cl)c3)CC2)nc1-c1ccc(OC)c(OC)c1; assay: Non-competitive inhibition of AChE in human erythrocytes assessed as Vmax at 25 nM measured at 2 mins interval for 10 mins by Lineweaver-Burk plot analysis
Outline: (§1)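 Human AChE kinetics in the Ellman DTNB assay. Inhibitor at 25, 50 and 100 nM, each with six ATCI concentrations, against an inhibitor-free series. Activity read every 2 min over 10 min. Km and Vmax from Michaelis–Menten non-linear regression; mechanism from Lineweaver–Burk plots; Ki from Dixon plot over four inhibitor concentrations and from slope/intercept replots. Triplicate.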

[2] = compound: CCOC(=O)c1c(C)nc(N2CCN(S(=O)(=O)c3ccc(NC(C)=O)c(Cl)c3)CC2)nc1-c1ccc(OC)c(OC)c1; assay: Non-competitive inhibition of AChE in human erythrocytes assessed as Vmax at 50 nM measured at 2 mins interval for 10 mins by Lineweaver-Burk plot analysis; outline: as §1
[3] = compound: CCOC(=O)c1c(C)nc(N2CCN(S(=O)(=O)c3ccc(NC(C)=O)c(Cl)c3)CC2)nc1-c1ccc(OC)c(OC)c1; assay: Non-competitive inhibition of AChE in human erythrocytes assessed as Vmax at 100 nM measured at 2 mins interval for 10 mins by Lineweaver-Burk plot analysis; outline: as §1
[4] = compound: CCOC(=O)c1c(C)nc(N2CCN(S(=O)(=O)c3ccc(NC(C)=O)c(Cl)c3)CC2)nc1-c1ccc(OC)c(OC)c1; assay: Non-competitive inhibition of AChE in human erythrocytes assessed as Km at 25 nM measured at 2 mins interval for 10 mins by Lineweaver-Burk plot analysis; outline: as §1
[5] = compound: CCOC(=O)c1c(C)nc(N2CCN(S(=O)(=O)c3ccc(NC(C)=O)c(Cl)c3)CC2)nc1-c1ccc(OC)c(OC)c1; assay: Non-competitive inhibition of AChE in human erythrocytes assessed as Km at 50 nM measured at 2 mins interval for 10 mins by Lineweaver-Burk plot analysis; outline: as §1
[6] = compound: CCOC(=O)c1c(C)nc(N2CCN(S(=O)(=O)c3ccc(NC(C)=O)c(Cl)c3)CC2)nc1-c1ccc(OC)c(OC)c1; assay: Non-competitive inhibition of AChE in human erythrocytes assessed as Km at 100 nM measured at 2 mins interval for 10 mins by Lineweaver-Burk plot analysis; outline: as §1

B1: Acetylcholinesterase (Homo sapiens), P22303 (protein)
chain: MRPPQCLLHTPSLASPLLLLLLWLLGGGVGAEGREDAELLVTVRGGRLRGIRLKTPGGPVSAFLGIPFAEPPMGPRRFLPPEPKQPWSGVVDATTFQSVCYQYVDTLYPGFEGTEMWNPNRELSEDCLYLNVWTPYPRPTSPTPVLVWIYGGGFYSGASSLDVYDGRFLVQAERTVLVSMNYRVGAFGFLALPGSREAPGNVGLLDQRLALQWVQENVAAFGGDPTSVTLFGESAGAASVGMHLLSPPSRGLFHRAVLQSGAPNGPWATVGMGEARRRATQLAHLVGCPPGGTGGNDTELVACLRTRPAQVLVNHEWHVLPQESVFRFSFVPVVDGDFLSDTPEALINAGDFHGLQVLVGVVKDEGSYFLVYGAPGFSKDNESLISRAEFLAGVRVGVPQVSDLAAEAVVLHYTDWLHPEDPARLREALSDVVGDHNVVCPVAQLAGRLAAQGARVYAYVFEHRASTLSWPLWMGVPHGYEIEFIFGIPLDPSRNYTAEEKIFAQRLMRYWANFARTGDPNEPRDPKAPQWPPYTAGAQQYVSLDLRPLEVRRGLRAQACAFWNRFLPKLLSATDTLDEAERQWKAEFHRWSSYMVHWKNQFDHYSKQDRCSDL
- Vmax [1]: 7.2 U/min
- Vmax [2]: 6.52 U/min
- Vmax [3]: 5.54 U/min
- Km [4]: 0.0772 µM
- Km [5]: 0.0852 µM
- Km [6]: 0.0965 µM
